Published values pooled from the literature.
Compare with care: the assays were run in different laboratories.

O=C(c1ccc(Oc2ccc(OCc3ccccc3)cc2)c([N+](=O)[O-])c1)C(Cl)Cl
inhibition (NCI-H1299; cell growth or viability, MTT; 2.5 µM): 86.4%

O=C1C(NCCc2c[nH]c3ccccc23)=CC2=NCCc3c[nH]c1c32
IC50 (Babesia divergens; parasite growth, SYBR Green; 60 h, blood stage): 970 nM

CN(Cc1ccc(C(C)(C)C)cc1)Cc1cccc2ccccc12
inhibition zone (Trichophyton mentagrophytes; microbial growth, disc diffusion; ATCC18748; 0.004 µg/mL, 72 h): 34 mm

Cc1c(C(N)=S)c(N)n(N)c(=O)c1C#N
inhibition zone (Enterobacter cloacae; microbial growth, well diffusion; ATCC23355; 500 µg/mL): 19 mm

CC#CCOc1ccc(/C=C/c2cc(OC)cc(OC)c2-c2cnnn2C(=O)NC(C)C)cc1
inhibition (RAW264.7; NO release, inhibitor, Griess; 10 µM, LPS-stimulated): 78.7%

CN(Cc1ccc(C2(C(F)(F)F)CC2)cc1)Cc1cccc2ccccc12
inhibition zone (Trichophyton mentagrophytes; microbial growth, disc diffusion; ATCC18748; 0.512 µg/mL, 72 h): ≥ 55 mm

O=C1CC[C@@H](COc2ccc(C(=O)C(Cl)Cl)cc2[N+](=O)[O-])N1
inhibition (NCI-H1299; cell growth or viability, MTT; 2.5 µM): 94.7%

Cc1ccc(-c2cc(C(F)(F)F)nn2-c2ccc(S(N)(=O)=O)cc2)cc1
inhibition (RAW264.7; NO release, inhibitor, Griess; 10 µM, LPS-stimulated): 35.2%

CC(=O)OCCCOc1ccc(C(=O)C(Cl)Cl)cc1[N+](=O)[O-]
inhibition (NCI-H1299; cell growth or viability, MTT; 2.5 µM): 60.3%

C=CC(=O)NC1CCN(c2ncc3ncnc(Nc4ccc(Oc5ccc6c(c5)ncn6C)c(C)c4)c3n2)CC1
EC50 (COR-L279; cell growth or viability): 7.54 nM

CCCOc1ccc(/C=C/c2cc(OC)cc(OC)c2-c2cnnn2C(=O)NCCc2ccccc2)cc1
inhibition (RAW264.7; NO release, inhibitor, Griess; 10 µM, LPS-stimulated): 69.3%

COc1cccc2c1C(=O)c1c(O)c3c(c(O)c1C2=O)C[C@@](O)(C(=O)CO)C[C@@H]3O[C@H]1C[C@H](N)[C@H](O)[C@H](C)O1
inhibition (NCI-H1299; cell growth or viability, MTT; 2.5 µM): 95.7%
